{
  "source": "paper PMC9390995",
  "about": "(Science Advances, 2022)",
  "key": {"[1]": {"tested_on": "p-STAT5/p-STAT6 in hPBMCs", "test": "γc cytokine-stimulated STAT phosphorylation, Western blot", "format": "cell-based, human", "conditions": "fig. S1", "summary_of_the_method": "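hPBMCs in RPMI 1640 with 10% FBS at 37°C, 5% CO2, plated 5×10^5 per well. Pretreated 1 h with test compound, then stimulated with IL-2, IL-4, IL-7, IL-9, IL-15 or IL-21. Lysed in RIPA buffer with protease/phosphatase inhibitors. p-STAT5/p-STAT6 by Western blot normalized to GAPDH; three independent experiments.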"}, "[2]": {"tested_on": "JAK2", "conditions": "read-out: IC50 against JAK2; cited from earlier work"}, "[3]": {"target": "JAK1 (Homo sapiens, UniProt P23458)", "sequence (P23458 whole entry)": "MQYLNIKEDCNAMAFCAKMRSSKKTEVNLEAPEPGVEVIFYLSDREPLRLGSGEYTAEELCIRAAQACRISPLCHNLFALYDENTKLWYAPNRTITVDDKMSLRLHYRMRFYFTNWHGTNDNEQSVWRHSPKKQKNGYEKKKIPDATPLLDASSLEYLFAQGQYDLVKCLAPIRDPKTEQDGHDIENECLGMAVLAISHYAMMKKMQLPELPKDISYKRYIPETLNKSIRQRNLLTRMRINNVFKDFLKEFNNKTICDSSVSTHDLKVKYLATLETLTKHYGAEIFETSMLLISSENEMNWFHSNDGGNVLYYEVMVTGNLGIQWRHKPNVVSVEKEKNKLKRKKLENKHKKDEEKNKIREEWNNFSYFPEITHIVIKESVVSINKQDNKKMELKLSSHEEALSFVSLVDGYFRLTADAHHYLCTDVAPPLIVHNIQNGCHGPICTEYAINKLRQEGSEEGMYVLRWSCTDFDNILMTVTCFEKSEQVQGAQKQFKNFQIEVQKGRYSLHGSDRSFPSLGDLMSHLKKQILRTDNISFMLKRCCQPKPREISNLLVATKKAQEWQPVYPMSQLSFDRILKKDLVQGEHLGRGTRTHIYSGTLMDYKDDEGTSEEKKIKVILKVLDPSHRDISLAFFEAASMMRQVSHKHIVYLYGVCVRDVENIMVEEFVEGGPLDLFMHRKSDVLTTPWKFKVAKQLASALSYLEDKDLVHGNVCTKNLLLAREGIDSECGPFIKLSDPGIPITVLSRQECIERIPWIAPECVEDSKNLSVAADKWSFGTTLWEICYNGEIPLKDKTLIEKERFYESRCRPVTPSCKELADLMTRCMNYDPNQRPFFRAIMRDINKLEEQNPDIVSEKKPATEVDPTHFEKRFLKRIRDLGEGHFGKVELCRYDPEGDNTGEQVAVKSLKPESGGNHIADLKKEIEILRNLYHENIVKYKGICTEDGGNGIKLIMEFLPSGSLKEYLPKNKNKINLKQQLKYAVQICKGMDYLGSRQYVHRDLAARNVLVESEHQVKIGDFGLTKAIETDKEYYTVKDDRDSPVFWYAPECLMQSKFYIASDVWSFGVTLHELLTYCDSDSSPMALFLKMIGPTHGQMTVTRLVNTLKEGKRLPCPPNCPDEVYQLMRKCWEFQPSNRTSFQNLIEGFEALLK", "conditions": "biochemical assays; cited from earlier work"}},
  "data": [
    {"smiles": "C=CC(=O)N1C[C@H](Nc2ncnc3[nH]ccc23)CC[C@@H]1C", "note": "[Ritlecitinib, 1-((2S,5R)-5-((7H-pyrrolo[2,3-d]pyrimidin-4-yl)amino)-2-methylpiperidin-1-yl)prop-2-en-1-one]", "values": [
      {"measurement": "IL-2-induced p-STAT5 levels", "setting": "[1]", "value": "potent inhibition"},
      {"measurement": "IC50", "setting": "[2]", "value": "> 10", "unit": "µM"}
    ]},
    {"smiles": "O=C(Nc1nc2cccc(-c3ccc(CN4CCS(=O)(=O)CC4)cc3)n2n1)C1CC1", "note": "[filgotinib]", "values": [
      {"measurement": "preference for JAK1 over JAK2", "setting": "[3]", "value": 2.8, "unit": "fold"}
    ]},
    {"smiles": "CC[C@@H]1CN(C(=O)NCC(F)(F)F)C[C@@H]1c1cnc2cnc3[nH]ccc3n12", "note": "[upadacitinib]", "values": [
      {"measurement": "preference for JAK1 over JAK2", "setting": "[3]", "value": 2.4, "unit": "fold"}
    ]}
  ]
}
